The source made the active and inactive calls. The rule behind the calls is not given here.
Tests used:
[1] = target: Urokinase-type plasminogen activator (Homo sapiens, UniProt P00749); assay: Inhibition of recombinant C-terminal His10-tagged human uPA (M1 to L431 residues) expressed in mouse NS0 cells using Z-GGR-AMC as substrate after 15 mins by automated fluorescence assay
How it was run: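 On-line assay integrated with the flow-synthesis platform: a 20 µL aliquot of each product solution captured automatically, HPLC-purified, then diluted and assayed.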

Serine protease hepsin [2] = target: T1, Serine protease hepsin (Homo sapiens, UniProt P05981); assay: Inhibition of doxycycline induced Hepsin in human MCF10A cells using Boc-QRR-AMC as substrate preincubated for 24 hrs followed by doxycycline induction for 24 hrs and subsequent addition of substrate by fluorescence assay; type: cell-based
Serine protease hepsin [3] = target: T1, Serine protease hepsin; assay: Inhibition of doxycycline induced Hepsin in human MCF10A cells assessed as prevention in loss of HAI-1 level at 10 uM preincubated for 30 mins followed by doxycycline addition measured after 6 hrs by Immunoblot assay; type: cell-based
How it was run: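 MCF10A-Indu20-hepsin cells (Dox-inducible hepsin) pretreated 30 min with compound or DMSO, then hepsin induced with 100 ng/mL doxycycline for 6 h; HAI-1 protein scored by immunoblot.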

Chymase (Homo sapiens) = target: T2, Chymase (Homo sapiens) (UniProt P23946); assay: Inhibition of human chymase using Suc-Ala-Ala-Pro-Phe-AMC as substrate at 10 uM after 120 mins by fluorescence spectrophotometric method relative to control
T2 sequence (whole entry): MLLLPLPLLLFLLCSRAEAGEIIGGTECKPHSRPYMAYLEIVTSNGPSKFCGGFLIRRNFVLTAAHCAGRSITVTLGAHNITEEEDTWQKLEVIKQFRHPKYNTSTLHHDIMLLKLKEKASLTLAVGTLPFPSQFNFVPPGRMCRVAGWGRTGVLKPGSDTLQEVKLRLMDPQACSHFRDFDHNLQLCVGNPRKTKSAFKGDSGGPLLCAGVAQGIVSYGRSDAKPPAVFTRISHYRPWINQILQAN
How it was run: (§1)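 Panel of ten serine proteases; percent inhibition read at compound concentrations of 1 µM and 10 µM, each value the mean of 2 experiments.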

[4] = target: T3, Neutrophil elastase (Homo sapiens) (UniProt P08246); assay: Inhibition of elastase (unknown origin) at 1 uM relative to control; how it was run: as §1
T3 sequence (whole entry): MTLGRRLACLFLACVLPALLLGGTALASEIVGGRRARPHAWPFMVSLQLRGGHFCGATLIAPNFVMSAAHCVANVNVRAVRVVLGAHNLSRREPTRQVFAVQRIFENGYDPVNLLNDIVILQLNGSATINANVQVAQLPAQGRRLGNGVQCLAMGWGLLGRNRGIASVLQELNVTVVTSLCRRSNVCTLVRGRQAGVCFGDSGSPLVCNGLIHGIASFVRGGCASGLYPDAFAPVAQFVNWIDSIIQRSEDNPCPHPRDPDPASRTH

Trypsin (Homo sapiens) = Trypsin (Homo sapiens) (UniProt P07477+P07478+P35030); assay: Inhibition of human trypsin using Z-Gly-Pro-Arg-AMC as substrate at 1 uM after 60 mins by fluorescence spectrophotometric method relative to control; type: protein assay; how it was run: as §1
[5] = target: Plasma kallikrein (Homo sapiens) (UniProt P03952); assay: Inhibition of human plasma kallikrein using H-D-Pro-Phe-Arg-pNA as substrate at 1 uM after 30 mins by spectrophotometric method relative to control; how it was run: as §1
[6] = target: T4, Suppressor of tumorigenicity 14 protein (Homo sapiens) (UniProt Q9Y5Y6); assay: Inhibition of matriptase (unknown origin) using BOC-QAR-AMC as substrate at 10 uM after 15 mins by fluorescence assay relative to control; how it was run: as §1
T4 sequence (whole entry): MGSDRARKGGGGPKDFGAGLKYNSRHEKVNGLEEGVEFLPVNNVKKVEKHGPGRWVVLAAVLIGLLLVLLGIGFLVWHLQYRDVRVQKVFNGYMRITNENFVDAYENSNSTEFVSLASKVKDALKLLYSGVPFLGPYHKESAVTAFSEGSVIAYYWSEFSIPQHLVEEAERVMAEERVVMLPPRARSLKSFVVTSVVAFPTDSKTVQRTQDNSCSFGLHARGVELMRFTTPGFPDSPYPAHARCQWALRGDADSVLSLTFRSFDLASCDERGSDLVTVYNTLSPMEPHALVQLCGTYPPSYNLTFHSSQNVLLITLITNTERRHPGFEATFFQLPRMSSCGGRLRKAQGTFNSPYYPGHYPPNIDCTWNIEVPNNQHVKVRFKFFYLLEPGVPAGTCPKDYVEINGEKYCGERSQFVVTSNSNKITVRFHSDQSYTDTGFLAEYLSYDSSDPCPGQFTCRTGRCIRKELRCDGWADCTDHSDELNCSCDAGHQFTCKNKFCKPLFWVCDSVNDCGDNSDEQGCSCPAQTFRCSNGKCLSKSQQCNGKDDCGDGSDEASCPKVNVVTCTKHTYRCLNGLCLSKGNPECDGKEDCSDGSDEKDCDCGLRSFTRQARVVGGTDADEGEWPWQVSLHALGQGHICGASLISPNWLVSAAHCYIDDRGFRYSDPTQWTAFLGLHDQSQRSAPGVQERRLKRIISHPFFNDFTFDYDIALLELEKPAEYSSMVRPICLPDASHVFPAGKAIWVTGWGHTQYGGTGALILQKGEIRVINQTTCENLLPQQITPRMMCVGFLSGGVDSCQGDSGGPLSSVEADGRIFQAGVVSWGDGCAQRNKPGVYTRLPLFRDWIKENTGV

[7] = target: T5, Hepatocyte growth factor activator serine protease (Homo sapiens) (UniProt Q04756); assay: Inhibition of C-terminal 10-His tagged recombinant human HGFA (Gln36 to Ser655 residues) expressed in mouse […] cells 10 uM after 15 mins by fluorescence assay relative to control; type: cell-based
T5 sequence (whole entry): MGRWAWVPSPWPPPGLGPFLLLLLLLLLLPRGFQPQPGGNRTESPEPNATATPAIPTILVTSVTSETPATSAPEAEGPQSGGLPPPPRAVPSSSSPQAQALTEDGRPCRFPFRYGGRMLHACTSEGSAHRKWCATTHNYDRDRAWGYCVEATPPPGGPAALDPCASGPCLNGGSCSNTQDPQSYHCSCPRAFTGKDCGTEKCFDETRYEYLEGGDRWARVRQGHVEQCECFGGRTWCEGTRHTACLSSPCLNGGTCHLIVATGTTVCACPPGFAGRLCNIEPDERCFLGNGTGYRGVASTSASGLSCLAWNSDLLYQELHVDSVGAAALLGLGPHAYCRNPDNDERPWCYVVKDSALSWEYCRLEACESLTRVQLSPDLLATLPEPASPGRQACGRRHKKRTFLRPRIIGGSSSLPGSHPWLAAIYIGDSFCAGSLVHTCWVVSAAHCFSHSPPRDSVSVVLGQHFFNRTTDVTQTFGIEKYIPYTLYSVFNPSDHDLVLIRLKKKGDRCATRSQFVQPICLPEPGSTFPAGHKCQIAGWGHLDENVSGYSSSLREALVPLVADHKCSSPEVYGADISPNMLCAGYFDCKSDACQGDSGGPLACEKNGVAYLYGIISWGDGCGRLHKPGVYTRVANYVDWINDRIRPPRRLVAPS

T1 sequence (P05981 1-162 limits assumed): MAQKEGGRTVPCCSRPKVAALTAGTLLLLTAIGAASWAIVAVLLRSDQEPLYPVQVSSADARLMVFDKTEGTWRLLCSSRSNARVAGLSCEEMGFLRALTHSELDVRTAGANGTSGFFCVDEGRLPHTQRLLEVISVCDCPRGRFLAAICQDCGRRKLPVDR
T1 sequence (P05981 163-417 limits assumed): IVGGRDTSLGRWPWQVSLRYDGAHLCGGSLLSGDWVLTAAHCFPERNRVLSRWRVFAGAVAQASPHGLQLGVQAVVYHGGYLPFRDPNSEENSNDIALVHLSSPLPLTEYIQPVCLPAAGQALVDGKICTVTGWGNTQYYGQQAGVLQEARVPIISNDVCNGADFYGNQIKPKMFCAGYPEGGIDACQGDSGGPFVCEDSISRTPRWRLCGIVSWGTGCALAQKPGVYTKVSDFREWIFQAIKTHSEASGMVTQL
Chain of Plasma kallikrein (Homo sapiens) (P03952 20-390 limits assumed): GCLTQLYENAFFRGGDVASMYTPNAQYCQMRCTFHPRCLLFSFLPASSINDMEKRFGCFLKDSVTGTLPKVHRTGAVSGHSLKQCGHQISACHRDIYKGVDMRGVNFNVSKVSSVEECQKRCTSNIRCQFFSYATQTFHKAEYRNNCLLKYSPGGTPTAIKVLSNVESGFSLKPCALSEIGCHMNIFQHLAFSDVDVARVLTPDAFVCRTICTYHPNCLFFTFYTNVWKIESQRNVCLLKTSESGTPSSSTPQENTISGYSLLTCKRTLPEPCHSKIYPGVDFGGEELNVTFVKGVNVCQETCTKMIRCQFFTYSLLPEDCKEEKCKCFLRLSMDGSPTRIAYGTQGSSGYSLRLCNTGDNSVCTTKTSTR
Chain of Plasma kallikrein (Homo sapiens) (P03952 391-638 limits assumed): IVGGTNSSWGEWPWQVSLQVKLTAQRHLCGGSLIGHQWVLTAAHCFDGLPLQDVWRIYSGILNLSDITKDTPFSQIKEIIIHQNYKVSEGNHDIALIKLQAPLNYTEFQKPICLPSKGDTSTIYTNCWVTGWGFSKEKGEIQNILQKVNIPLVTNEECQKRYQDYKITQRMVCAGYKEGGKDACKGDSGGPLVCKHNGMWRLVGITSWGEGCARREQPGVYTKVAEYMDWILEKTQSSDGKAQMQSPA

| Structure (SMILES) | IC50 [1] | IC50 (Serine protease hepsin [2]) | inhibition (Serine protease hepsin [3]) | inhibition (Chymase (Homo sapiens)) | inhibition [4] | inhibition (Trypsin (Homo sapiens)) | inhibition [5] | inhibition [6] | inhibition [7] |
| --- | --- | --- | --- | --- | --- | --- | --- | --- | --- |
| Cc1ccc(S(=O)(=O)N[C@@H](C(=O)Nc2ccc(C(=N)N)cc2)C2CCCCC2)cc1 | 4.4 µM | 0.99 µM | inactive | < 10% | < 10% | 83% | < 10% | < 10% | 22% |
| Cc1ccc(S(=O)(=O)N[C@@H](C(=O)Nc2ccc(C(=N)N)cc2)c2ccccc2)cc1 |  | 0.1 µM | Active | < 10% | < 10% | 54% | 34% | < 10% | 24% |
| N=C(N)c1ccc(NC(=O)[C@H](NS(=O)(=O)c2ccc(F)cc2)C2CCCCC2)cc1 | > 14 µM | 1.29 µM | inactive | < 10% | < 10% | 77% | 12% | < 10% | 24% |

Reference: ChEMBL document CHEMBL4118144, “Design, Synthesis, and Testing of Potent, Selective Hepsin Inhibitors via Application of an Automated Closed-Loop Optimization Platform” (J Med Chem, 2018)
